Experimental data: ChEMBL document CHEMBL4354820, “Optimizing Targeted Inhibitors of P-Glycoprotein Using Computational and Structure-Guided Approaches” (J Med Chem, 2019); call rule not given here

Legend:
[1] = target: T1, P-glycoprotein (ABCB1, MDR1) ATPase (Homo sapiens, UniProt P08183); assay: Inhibition of verampil-stimulated ATPase hydrolysis in recombinant human MDR1 expressed in Pichia pastoris measured after 30 mins in presence of NADH by coupled enzyme assay (reference value: 100 +/- 6 %); design: scale not given: the % may be the effect or the level left; conditions: recombinant human MDR1 (P-gp) expressed in Pichia pastoris
T1 sequence (P08183 whole entry): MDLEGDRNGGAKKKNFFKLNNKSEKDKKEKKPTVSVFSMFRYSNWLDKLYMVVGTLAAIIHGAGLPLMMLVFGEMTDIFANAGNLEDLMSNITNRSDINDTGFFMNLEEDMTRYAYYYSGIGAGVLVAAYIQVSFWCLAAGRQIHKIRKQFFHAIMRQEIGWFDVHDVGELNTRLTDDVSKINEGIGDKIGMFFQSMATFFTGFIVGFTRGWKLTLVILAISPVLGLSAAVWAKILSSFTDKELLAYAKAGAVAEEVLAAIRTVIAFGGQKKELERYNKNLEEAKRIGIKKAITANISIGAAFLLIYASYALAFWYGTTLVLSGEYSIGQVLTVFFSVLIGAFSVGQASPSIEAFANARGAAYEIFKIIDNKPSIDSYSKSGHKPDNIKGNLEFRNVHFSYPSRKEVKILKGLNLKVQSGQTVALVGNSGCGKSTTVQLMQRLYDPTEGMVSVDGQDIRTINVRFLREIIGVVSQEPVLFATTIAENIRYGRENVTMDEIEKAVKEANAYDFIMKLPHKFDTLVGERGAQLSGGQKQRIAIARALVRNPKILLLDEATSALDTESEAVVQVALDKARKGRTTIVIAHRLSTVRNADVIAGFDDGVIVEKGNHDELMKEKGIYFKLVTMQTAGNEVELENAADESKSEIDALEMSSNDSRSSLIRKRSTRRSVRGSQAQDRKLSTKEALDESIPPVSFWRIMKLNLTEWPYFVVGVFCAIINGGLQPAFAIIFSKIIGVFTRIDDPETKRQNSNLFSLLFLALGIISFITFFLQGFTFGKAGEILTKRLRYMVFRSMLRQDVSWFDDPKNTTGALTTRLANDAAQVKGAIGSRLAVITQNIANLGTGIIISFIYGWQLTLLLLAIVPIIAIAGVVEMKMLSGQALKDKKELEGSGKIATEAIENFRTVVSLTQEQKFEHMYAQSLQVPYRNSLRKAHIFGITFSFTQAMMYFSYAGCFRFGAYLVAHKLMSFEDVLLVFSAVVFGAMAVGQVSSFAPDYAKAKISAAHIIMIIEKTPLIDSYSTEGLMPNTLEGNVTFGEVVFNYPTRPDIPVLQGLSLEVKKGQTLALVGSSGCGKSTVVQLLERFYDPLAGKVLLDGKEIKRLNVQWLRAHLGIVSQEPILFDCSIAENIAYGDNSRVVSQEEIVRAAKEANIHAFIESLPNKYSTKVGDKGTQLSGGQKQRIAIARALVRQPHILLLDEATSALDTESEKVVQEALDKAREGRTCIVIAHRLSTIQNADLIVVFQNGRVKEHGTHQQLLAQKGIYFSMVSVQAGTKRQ

[2] = target: P-glycoprotein 1 Abcb1a (Mus musculus); assay: Inhibition of spin-labelled adenine nucleotide interaction with mouse MDR3 P-gp expressed in Escherichia coli BL21 (DE3) assessed as apparent dissociation constant by ESR analysis (reference value: 36.5 +/- 3.6 uM)
[3] = target: T2, ATP-dependent translocase ABCB1 (Homo sapiens, UniProt P08183); assay: Reversal of P-gp mediated multidrug resistance in human DU145-TxR cells overexpressing P-gp assessed as potentiation of paclitaxel-induced cytotoxicity by measuring fold reduction paclitaxel IC50 at 3 uM after 48 hrs by MTT assay relative to parent compound; assay type: cell-based
T2 sequence (P08183 whole entry): as above
How it was run: (§1)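 DU145TXR cells seeded at 3000 per well, 24 h later treated 48 h with paclitaxel alone or with 3, 5, 7 or 10 μM inhibitor in complete medium (DMSO vehicle). MTT 4 h, formazan dissolved in DMSO, A570 read, background subtracted, viability relative to DMSO. IC50 by four-parameter nonlinear fit; eight replicates, at least two experiments. Fold values compare paclitaxel alone or with parent inhibitor.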

[4] = target: T2, ATP-dependent translocase ABCB1; assay: Reversal of P-gp mediated multidrug resistance in human DU145-TxR cells overexpressing P-gp assessed as potentiation of paclitaxel-induced cytotoxicity by measuring fold reduction paclitaxel IC50 at 3 uM after 48 hrs by MTT assay relative to paclitaxel alone; assay type: cell-based; how it was run: as §1
[5] = target: T3, P-glycoprotein (ABCB1, mouse MDR3) ATPase (Mus musculus, UniProt P21447); assay: Stimulation of verampil-mediated ATPase hydrolysis in recombinant mouse MDR3 expressed in Pichia pastoris measured after 30 mins in presence of NADH by coupled enzyme assay (reference value: 100 +/- 8 %); design: scale not given: the % may be the effect or the level left; conditions: recombinant mouse MDR3 (P-gp) expressed in Pichia pastoris, read-out: Activity
T3 sequence (P21447 whole entry): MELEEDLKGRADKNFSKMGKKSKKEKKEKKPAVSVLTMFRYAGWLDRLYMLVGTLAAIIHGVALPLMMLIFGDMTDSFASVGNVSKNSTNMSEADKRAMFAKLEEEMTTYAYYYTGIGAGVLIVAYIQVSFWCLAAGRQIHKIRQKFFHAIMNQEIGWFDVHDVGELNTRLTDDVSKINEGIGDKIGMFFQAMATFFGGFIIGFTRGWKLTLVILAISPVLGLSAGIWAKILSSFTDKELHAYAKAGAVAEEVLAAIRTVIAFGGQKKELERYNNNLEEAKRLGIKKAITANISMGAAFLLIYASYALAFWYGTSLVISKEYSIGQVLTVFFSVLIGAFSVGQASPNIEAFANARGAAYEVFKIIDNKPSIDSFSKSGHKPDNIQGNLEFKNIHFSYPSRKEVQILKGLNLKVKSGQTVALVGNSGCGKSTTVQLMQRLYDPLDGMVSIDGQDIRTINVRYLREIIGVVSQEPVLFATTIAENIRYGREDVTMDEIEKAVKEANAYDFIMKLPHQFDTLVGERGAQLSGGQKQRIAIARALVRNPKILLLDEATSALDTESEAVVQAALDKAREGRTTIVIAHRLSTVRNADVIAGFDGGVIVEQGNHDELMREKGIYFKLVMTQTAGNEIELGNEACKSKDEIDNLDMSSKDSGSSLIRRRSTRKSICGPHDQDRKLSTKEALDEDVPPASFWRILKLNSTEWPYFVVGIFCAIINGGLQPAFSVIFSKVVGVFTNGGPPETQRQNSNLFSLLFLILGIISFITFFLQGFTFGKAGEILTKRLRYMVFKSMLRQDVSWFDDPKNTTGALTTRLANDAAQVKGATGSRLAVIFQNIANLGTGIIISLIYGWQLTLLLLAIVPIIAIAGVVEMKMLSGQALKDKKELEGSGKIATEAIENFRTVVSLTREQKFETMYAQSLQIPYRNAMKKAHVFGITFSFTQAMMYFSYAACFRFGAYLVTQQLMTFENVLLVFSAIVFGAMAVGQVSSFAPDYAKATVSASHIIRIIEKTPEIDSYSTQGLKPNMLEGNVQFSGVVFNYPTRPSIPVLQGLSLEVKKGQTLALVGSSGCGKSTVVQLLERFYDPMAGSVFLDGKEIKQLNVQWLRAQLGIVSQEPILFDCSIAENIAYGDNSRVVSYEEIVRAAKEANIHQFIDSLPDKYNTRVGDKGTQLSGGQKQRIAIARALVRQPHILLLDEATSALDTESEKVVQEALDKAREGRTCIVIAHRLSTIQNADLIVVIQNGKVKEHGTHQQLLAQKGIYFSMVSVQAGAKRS

[6] = target: T1, P-glycoprotein (ABCB1, MDR1) ATPase; assay: Basal ATPase hydrolysis in recombinant human MDR1 expressed in Pichia pastoris measured after 30 mins in presence of NADH by coupled enzyme assay (reference value: 100 +/- 5 %); design: scale not given: the % may be the effect or the level left; conditions: recombinant human MDR1 (P-gp) expressed in Pichia pastoris
[7] = target: T2, ATP-dependent translocase ABCB1; assay: Inhibition of P-gp overexpressed in human DU145-TxR cells assessed as increase in cellular accumulation of calcein AM at 2 uM preincubated for 6 hrs followed by calcein AM addition by fluorescence imaging analysis; assay type: cell-based
How it was run: (§2)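 Confluent DU145TXR monolayers in phenol red-free RPMI 1640 given 2 μM inhibitor (DMSO vehicle) and 1 μg mL−1 calcein AM, either added together or after a 6 h inhibitor-only preincubation at 37 °C. Calcein fluorescence (ex 485 / em 535 nm) read over 60 min at 20 min intervals. Six replicates, at least two independent experiments.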

[8] = target: T2, ATP-dependent translocase ABCB1; assay: Inhibition of P-gp overexpressed in human DU145-TxR cells assessed as decrease in intracellular compound accumulation after 2.5 hrs in absence of tariquidar by LC-MS/MS analysis; assay type: cell-based
How it was run: (§3)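 P-gp-overexpressing DU145TXR cells exposed to test compounds with or without tariquidar. Intracellular compound measured by LC–MS/MS, with daunorubicin as a transported-substrate control. Ratio is accumulation with tariquidar divided by accumulation without.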

[9] = target: T2, ATP-dependent translocase ABCB1; assay: Ratio of inhibition of P-gp overexpressed in human DU145-TxR cells assessed as increase in intracellular compound accumulation after 2.5 hrs in presence of tariquidar by LC-MS/MS analysis to Inhibition of P-gp overexpressed in human DU145-TxR cells assessed as decrease in intracellular compound accumulation after 2.5 hrs in absence of tariquidar by LC-MS/MS analysis; assay type: cell-based; how it was run: as §3
[10] = test system: P-glycoprotein 1 Abcb1a (Mus musculus); assay: Inhibition of 2',3'-(2,2,5,5,-tetramethyl-3-pyrroline-l-oxyl-3-carboxylic acid ester)ATP interaction with mouse MDR3 P-gp expressed in Escherichia coli BL21 (DE3) assessed as reduction in ATP binding from 2 to 1 of nucleotide to mol of protein by ESR analysis (reference value: 1.8 +/- 0.1)
[11] = target: T2, ATP-dependent translocase ABCB1; assay: Reversal of P-gp mediated multidrug resistance in human DU145-TxR cells overexpressing P-gp assessed as potentiation of paclitaxel-induced cytotoxicity by measuring fold reduction paclitaxel IC50 at 5 uM after 48 hrs by MTT assay relative to parent compound; assay type: cell-based; how it was run: as §1
[12] = target: T2, ATP-dependent translocase ABCB1; assay: Inhibition of P-gp overexpressed in human DU145-TxR cells assessed as increase in intracellular compound accumulation after 2.5 hrs in presence of tariquidar by LC-MS/MS analysis; assay type: cell-based; how it was run: as §3
[13] = target: T2, ATP-dependent translocase ABCB1; assay: Reversal of P-gp mediated multidrug resistance in human DU145-TxR cells overexpressing P-gp assessed as potentiation of paclitaxel-induced cytotoxicity by measuring fold reduction paclitaxel IC50 at 10 uM after 48 hrs by MTT assay relative to paclitaxel alone; assay type: cell-based; how it was run: as §1
[14] = target: T2, ATP-dependent translocase ABCB1; assay: Inhibition of P-gp overexpressed in human DU145-TxR cells assessed as increase in cellular accumulation of calcein AM at 2 uM pretreated followed by calcein AM addition by fluorescence imaging analysis; assay type: cell-based; how it was run: as §2
[15] = target: T2, ATP-dependent translocase ABCB1; assay: Reversal of P-gp mediated multidrug resistance in human DU145-TxR cells overexpressing P-gp assessed as potentiation of paclitaxel-induced cytotoxicity by measuring fold reduction paclitaxel IC50 at 5 uM after 48 hrs by MTT assay relative to paclitaxel alone; assay type: cell-based; how it was run: as §1
[16] = target: T2, ATP-dependent translocase ABCB1; assay: Reversal of P-gp mediated multidrug resistance in human DU145-TxR cells overexpressing P-gp assessed as potentiation of paclitaxel-induced cytotoxicity by measuring fold reduction paclitaxel IC50 at 7 uM after 48 hrs by MTT assay relative to paclitaxel alone; assay type: cell-based; how it was run: as §1
[17] = target: T2, ATP-dependent translocase ABCB1; assay: Reversal of P-gp mediated multidrug resistance in human DU145-TxR cells overexpressing P-gp assessed as potentiation of paclitaxel-induced cytotoxicity by measuring fold reduction paclitaxel IC50 at 7 uM after 48 hrs by MTT assay relative to parent compound; assay type: cell-based; how it was run: as §1
[18] = target: T3, P-glycoprotein (ABCB1, mouse MDR3) ATPase; assay: Stimulation of basal ATPase hydrolysis in recombinant mouse MDR3 expressed in Pichia pastoris measured after 30 mins in presence of NADH by coupled enzyme assay (reference value: 100 +/- 7 %); design: scale not given: the % may be the effect or the level left; conditions: recombinant mouse MDR3 (P-gp) expressed in Pichia pastoris, read-out: Activity
[19] = target: T2, ATP-dependent translocase ABCB1; assay: Reversal of P-gp mediated multidrug resistance in human DU145-TxR cells overexpressing P-gp assessed as potentiation of paclitaxel-induced cytotoxicity by measuring fold reduction paclitaxel IC50 at 10 uM after 48 hrs by MTT assay relative to parent compound; assay type: cell-based; how it was run: as §1
[20] = target: T3, P-glycoprotein (ABCB1, mouse MDR3) ATPase; assay: Basal ATPase hydrolysis in recombinant mouse MDR3 expressed in Pichia pastoris measured after 30 mins in presence of NADH by coupled enzyme assay (reference value: 100 +/- 7 %); design: scale not given: the % may be the effect or the level left; conditions: recombinant mouse MDR3 (P-gp) expressed in Pichia pastoris
[21] = target: T3, P-glycoprotein (ABCB1, mouse MDR3) ATPase; assay: Inhibition of verampil-stimulated ATPase hydrolysis in recombinant mouse MDR3 expressed in Pichia pastoris measured after 30 mins in presence of NADH by coupled enzyme assay (reference value: 100 +/- 8 %); design: scale not given: the % may be the effect or the level left; conditions: recombinant mouse MDR3 (P-gp) expressed in Pichia pastoris

Cc1cc(C)c(-c2cc(NC(=O)CSCC(=O)NC(c3ccccc3)c3ccccc3)n(-c3ccccc3)n2)cc1C
Activity at 0.5 h [1]: 54% | Kd [2]: 21.6 µM | fold change (FC) [3]: 3.9 | fold change (FC) [4]: 13 | Activity at 0.5 h [5]: 116% | Activity at 0.5 h [6]: 76% | inhibition (INH) [7]: Active | inhibition (INH) [8]: Not Active | Ratio [9]: 1.2 | Activity [10]: 1.6 | fold change (FC) [11]: 3.5 | inhibition (INH) [12]: Not Active | fold change (FC) [13]: 193 | inhibition (INH) [14]: Not Active | fold change (FC) [15]: 38 | fold change (FC) [16]: 133 | fold change (FC) [17]: 3.7 | Activity at 0.5 h [18]: 148% | fold change (FC) [19]: 1.9

Cc1cc(C)c(-c2cc(NC(=O)CSCC(=O)Nc3ccc4ccccc4c3)n(-c3ccccc3)n2)cc1C
Activity at 0.5 h [1]: 40% | Kd [2]: 22.2 µM | fold change (FC) [3]: 4.1 | Activity at 0.5 h [20]: 70% | fold change (FC) [4]: 14 | Activity at 0.5 h [5]: 141% | Activity at 0.5 h [6]: 70% | inhibition (INH) [7]: Active | Ratio [9]: 0.9 | Activity [10]: 1.6 | fold change (FC) [11]: 4.2 | fold change (FC) [13]: 1060 | inhibition (INH) [14]: Active | fold change (FC) [15]: 46 | fold change (FC) [16]: 303 | fold change (FC) [17]: 8.4 | fold change (FC) [19]: 11

Cc1cc(C)c(-c2cc(NC(=O)CSCC(=O)NC34CC5CC(CC(C5)C3)C4)n(-c3ccccc3)n2)cc1C
Activity at 0.5 h [1]: 63% | Kd [2]: 22.9 µM | fold change (FC) [3]: 2.7 | Activity at 0.5 h [20]: 78% | fold change (FC) [4]: 9.2 | Activity at 0.5 h [6]: 74% | inhibition (INH) [7]: Active | inhibition (INH) [8]: Not Active | Ratio [9]: 1 | Activity [10]: 1.3 | fold change (FC) [11]: 1.8 | inhibition (INH) [12]: Not Active | fold change (FC) [13]: 163 | Activity at 0.5 h [21]: 41% | inhibition (INH) [14]: Not Active | fold change (FC) [15]: 19 | fold change (FC) [16]: 101 | fold change (FC) [17]: 2.8 | fold change (FC) [19]: 1.6
